# Test results taken from ChEMBL document CHEMBL4411326 (J Med Chem, 2019).
# Active and inactive are the calls of the source. No cut-off for these calls is given here.
# Columns and labels:
# [1] = Displacement of [3H]-cytisine from alpha4beta2* nAChR in Wistar rat cerebral cortex membranes after 75 mins; type: cell membranes
# [2] = target: T1, Neuronal acetylcholine receptor subunit alpha-7 (Rattus norvegicus, UniProt Q05941); experiment: Displacement of [3H]-methyllycaconitine from alpha7* nAChR in rat brain P2 membranes after 2.5 hrs by liquid scintillation spectrometry; type: cell membranes
# T1 sequence (Q05941 whole entry): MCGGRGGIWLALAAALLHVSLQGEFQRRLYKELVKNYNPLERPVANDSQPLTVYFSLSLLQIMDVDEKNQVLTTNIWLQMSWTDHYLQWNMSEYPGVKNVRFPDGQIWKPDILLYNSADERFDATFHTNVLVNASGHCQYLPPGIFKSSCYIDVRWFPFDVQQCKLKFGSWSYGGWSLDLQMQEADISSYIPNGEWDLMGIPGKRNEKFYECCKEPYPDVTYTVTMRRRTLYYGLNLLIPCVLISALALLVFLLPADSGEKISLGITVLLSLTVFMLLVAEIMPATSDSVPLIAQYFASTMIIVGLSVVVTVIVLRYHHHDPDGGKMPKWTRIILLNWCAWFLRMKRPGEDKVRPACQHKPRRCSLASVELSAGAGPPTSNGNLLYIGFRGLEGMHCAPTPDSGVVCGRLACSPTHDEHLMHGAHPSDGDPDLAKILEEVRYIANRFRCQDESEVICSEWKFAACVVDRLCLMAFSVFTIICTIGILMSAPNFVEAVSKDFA
# [3] = target: Neuronal acetylcholine receptor subunit alpha-7 (Homo sapiens, UniProt P36544); experiment: Agonist activity at human alpha7 nAChR expressed in mouse Neuro2a cells co-expressing chaperone NACHO assessed as increase in intracellular Ca2+ levels in presence of PNU120596 by calcium flux assay; type: cell-based
# Sequence of Neuronal acetylcholine receptor subunit alpha-7 (Homo sapiens, UniProt P36544) (P36544 whole entry): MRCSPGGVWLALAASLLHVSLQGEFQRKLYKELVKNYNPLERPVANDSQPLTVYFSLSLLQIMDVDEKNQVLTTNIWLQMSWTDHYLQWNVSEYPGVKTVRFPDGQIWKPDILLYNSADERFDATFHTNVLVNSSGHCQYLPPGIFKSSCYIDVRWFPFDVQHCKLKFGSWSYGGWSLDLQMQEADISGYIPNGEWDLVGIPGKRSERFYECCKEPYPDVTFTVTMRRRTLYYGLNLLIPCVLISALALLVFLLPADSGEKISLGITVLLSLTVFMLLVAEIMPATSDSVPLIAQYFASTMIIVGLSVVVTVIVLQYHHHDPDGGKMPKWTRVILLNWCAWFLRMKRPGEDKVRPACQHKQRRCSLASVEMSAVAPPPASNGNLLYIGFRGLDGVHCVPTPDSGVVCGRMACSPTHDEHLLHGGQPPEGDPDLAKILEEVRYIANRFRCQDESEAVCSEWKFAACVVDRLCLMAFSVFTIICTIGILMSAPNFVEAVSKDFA
# [4] = target: T1, Neuronal acetylcholine receptor subunit alpha-7; experiment: Agonist activity at rat alpha7 nAChR expressed in Xenopus laevis oocytes after 4 to 5 days at -60 mV holding potential by […] assay; type: cell-based
# In short: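 Two-electrode voltage clamp on defolliculated stage V-VI Xenopus laevis oocytes (collagenase 2 mg/mL, 2 h, 21-24 °C, Ca2+-free Barth's, pH 7.6). Oocytes were injected with 9.2 ng cRNA of human α3+β2 (1:1) or rat α7 plus chaperone NACHO (2:1). Agonist applications were separated by 5 min washout in normal frog Ringer's.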
# [5] = (§1) Agonist activity at nAChR in human SH-SY5Y cells assessed as increase in intracellular Ca2+ levels measured every 2 secs for 3 mins by Fluo4AM-fluorescent dye based assay; type: cell-based; settings: 0.05 h
# In short: (§2)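 SH-SY5Y cells (native nAChRs) in DMEM/F12 with 10% FBS were plated at 5000-10000 cells/well and grown 48-72 h. Cells were loaded with Fluo-4 AM (1.824 μM) and probenecid (1.25 mM). Compound was added just before reading; fluorescence at ex/em 485/535 nm. Mean ± SEM of three independent experiments, each with 5-6 measurements.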
# [6] = target: Neuronal acetylcholine receptor subunit alpha-7 (Rattus norvegicus) (UniProt Q05941); experiment: Displacement of [3H]-methyllycaconitine from alpha7* nAChR in rat brain P2 membranes at 1 uM after 2.5 hrs by liquid scintillation spectrometry relative to control; type: cell membranes
# Sequence of Neuronal acetylcholine receptor subunit alpha-7 (Rattus norvegicus) (Q05941 whole entry): as the sequence (Q05941 whole entry) above
# In short: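 [3H]-Methyllycaconitine binding on rat brain minus cortex, striatum and cerebellum […]. Percent inhibition measured at 1 μM compound. Four independent experiments in duplicate.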
# [7] = species on record: Rattus norvegicus; experiment: Selectivity ratio of Ki for alpha7* nAChR in rat brain P2 membranes to Ki for alpha4beta2* nAChR in Wistar rat cerebral cortex membranes; type: cell membranes
# [8] = test system: SH-SY5Y; experiment: as §1; type: cell-based; in short: as §2
SMILES,Ki [1],Ki [2],EC50 [3],EC50 [4],EC50 [5],inhibition [6],Ratio Ki [7],Activity [8]
N[C@@H]1[C@H]2CC[C@H](C2)[C@H]1c1ccc(Cl)nc1,28 nM,227 nM,,,,,,
N[C@@H]1[C@@H]2CC[C@@H](C2)[C@H]1c1cccnc1,2.11 nM,46 nM,48 nM,5980 nM,1920 nM,,,
CN(C)[C@@H]1[C@H]2CC[C@H](C2)[C@H]1c1ccc(Cl)nc1,294 nM,> 1000 nM,,,,18%,,
CN1CCC[C@H]1c1cccnc1 [NICOTINE],2.31 nM,,,,22500 nM,,,
CN(C)[C@@H]1[C@@H]2CC[C@@H](C2)[C@H]1c1cccnc1,59 nM,> 1000 nM,,,,8%,> 17,
CN[C@@H]1[C@@H]2CC[C@@H](C2)[C@H]1c1cccnc1,10.2 nM,352 nM,2290 nM,> 10000 nM,,,,inactive
CN[C@@H]1[C@@H]2CC[C@@H](C2)[C@H]1c1ccc(Cl)nc1,3.12 nM,116 nM,,,,,37,
CN[C@@H]1[C@H]2CC[C@H](C2)[C@H]1c1cccnc1,206 nM,> 1000 nM,,,,15%,,
CN(C)[C@@H]1[C@H]2CC[C@H](C2)[C@H]1c1cccnc1,554 nM,> 1000 nM,,,,6%,> 2,
CN(C)[C@@H]1[C@@H]2CC[C@@H](C2)[C@H]1c1ccc(Cl)nc1,43 nM,> 1000 nM,6450 nM,> 10000 nM,,33%,,inactive
N[C@@H]1[C@@H]2CC[C@@H](C2)[C@H]1c1ccc(Cl)nc1,1.31 nM,10.5 nM,24 nM,2710 nM,220 nM,,,
N[C@@H]1[C@H]2CC[C@H](C2)[C@H]1c1cccnc1,166 nM,> 1000 nM,,,,30%,,
